Assay outcomes from PubChem BioAssay.
A selection: hits, their analogues and other compounds. The true share with any hit is near 2.5%.
EWS-Fli inh = EWS/Fli-driven NR0B1 reporter inhibitors, primary screen, A673 cells, NR0B1 luciferase, luminescence, MLPCN library. viability-normalised. inhibition, % at 12.6 µM. 0.67% of 350,000 active. AID 651661, 2012;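 active = mean inhibition of at least 50% after viability correction, with every replicate also passing that limit; inconclusive = mean reaches 50% but only one of two replicates passes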;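 note: firefly luciferase signal divided by Alamar Blue viability fluorescence both relative to DMSO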
FN deposition inh = inhibitors of fibronectin matrix deposition, primary screen, AH1F cells, Alexa488-fibronectin fluorescence, plate reader; AH1F fibroblasts, overnight; inhibition, % at 12.6 µM; 0.086% of 350,000 active; AID 743247, 2014;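 active = mean inhibition across replicates of 30% or more, regardless of how many single replicates reach that level; inconclusive = mean under 30% yet at least half of replicates reach 30%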;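 note: positive control wells lacked labelled fibronectin entirely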
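Material – AH1F fibroblast monolayer, labelled fibronectin deposition · Reagent – labelled fibronectin 24 nM · Timing – 1 h adhesion, overnight exposure · Measured by – fluorescence at 485 nm excitation, 525 nm emission · Read-out – inhibition of fibronectin deposition signal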
Glyco luc inh = increase of ERlucT glycosylation luciferase signal, primary screen, N-linked glycosylation inhibitor project, D54 ERlucT cells, luminescence, set 2. D54 ERlucT glycosylation luciferase reporter, 24 h; percent of 100 nM tunicamycin response. reporter increase, % at 12.5 µM. 0.23% of 360,000 active;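 active = mean luciferase reporter signal, scaled so untreated is 0 and the glycosylation-blocking control 100, at or above a set limit in every replicate; inconclusive = mean reaches the limit but not every replicate does; inactive = mean below the limit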;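 note: luciferase carries N-glycosylation sites so blocking glycosylation raises the light; 0% = median of neutral control wells and 100% = median of 100 nM tunicamycin wells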
HIV Env fusion = inhibitors of HIV-1 Env-driven cell-cell fusion, primary screen, HeLa-JRFL effector, CEM21 target cells, luciferase. 1.1% of 360,000 active. inhibition, % at 12.3 µM. AID 651610, 2012;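 active = mean replicate inhibition score of at least 50 and every replicate individually at or above 50; inconclusive = only one of the two criteria met; inactive = mean below 50 and not all replicates reaching 50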;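 note: 0% = plate neutral controls and 100% = maraviroc near 300 nM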
MLL AF4-AF9 inh = inhibitors of AF4 peptide binding to AF9, primary screen, biochemical, AlphaScreen, biotin-AF4 peptide, FLAG-AF9, single point; Protein AF-9 (Homo sapiens), P42568; inhibition, % at 10 µM; 0.47% of 350,000 active; AID 651704, 2012;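 active = every replicate reaching a set inhibition limit, whatever the replicate mean, cut at about 25% in these data; inconclusive = mean inhibition reaches that limit but some replicates miss it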;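 note: 0% = plate neutral control median and 100% = total signal loss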
Target sequence (P42568 whole entry, looked up): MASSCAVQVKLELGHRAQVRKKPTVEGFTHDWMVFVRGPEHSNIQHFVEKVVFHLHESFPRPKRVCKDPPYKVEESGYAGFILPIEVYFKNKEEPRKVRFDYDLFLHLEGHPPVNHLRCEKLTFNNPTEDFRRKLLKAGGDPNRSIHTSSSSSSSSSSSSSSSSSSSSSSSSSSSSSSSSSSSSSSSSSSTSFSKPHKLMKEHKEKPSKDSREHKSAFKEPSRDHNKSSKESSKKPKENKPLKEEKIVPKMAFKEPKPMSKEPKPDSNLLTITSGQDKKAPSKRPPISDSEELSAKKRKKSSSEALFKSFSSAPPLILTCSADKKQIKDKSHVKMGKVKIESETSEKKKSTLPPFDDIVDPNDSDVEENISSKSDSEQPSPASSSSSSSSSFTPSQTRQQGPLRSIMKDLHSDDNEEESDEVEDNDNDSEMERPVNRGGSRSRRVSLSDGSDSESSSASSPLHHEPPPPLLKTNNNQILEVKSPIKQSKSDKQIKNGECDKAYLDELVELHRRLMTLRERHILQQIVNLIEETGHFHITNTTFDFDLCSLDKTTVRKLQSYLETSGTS
PAX8 inh HTS = inhibitors of PAX8-driven TPO luciferase reporter, primary screen, RMG-I cells, single concentration; SteadyGlo, 24 h; inhibition, % at 12.6 µM; 1.2% of 360,000 active; AID 652154, 2013;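 active = mean replicate inhibition at least 60% with every replicate also reaching 60%; inconclusive = only one of the two criteria is met; inactive = mean below 60% and not all replicates reaching 60%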;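 note: luciferase light reporting Pax8 driven TPO promoter activity; plate controls were median of neutral control wells for no effect and mitoxantrone controls for full effect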
The depositor's hits bear a star; ? = inconclusive; / = not tested or not shown; [ ] = remark or other dose.

SMILES	EWS-Fli inh	FN deposition inh	Glyco luc inh	HIV Env fusion	MLL AF4-AF9 inh	PAX8 inh HTS
CO[C@H]1CN(C)C(=O)c2ccc(NC(=O)c3ccccc3)cc2OC[C@H](C)N(C(C)=O)C[C@H]1C	-11	-11	/	/	-11	/
C[C@H]1CCCCO[C@H](CN(C)C(=O)Nc2ccc(F)cc2)[C@@H](C)CN([C@@H](C)CO)C(=O)c2cc(NC(=O)Nc3ccc(C(F)(F)F)cc3)ccc2O1	4	/	/	30[16.7 µM]	-11	84*
COc1cccc(C(=O)Oc2cc3c4c(c2)C(C)=CC(C)(C)N4C(=O)C3=O)c1	10	/	9	/	26*	/
N#CCCN1CCN(Cn2c3ccccc3c3ccccc32)CC1	/	/	1	/	/	/
Cc1ccc2oc(C(=O)NCc3ncc(C)[nH]3)c(C)c2c1	16	4	29*	13	3	-3
COc1cccc(-c2csc(N3CCN(C(=O)Nc4ccc(Cl)cc4)CC3)n2)c1	-10	7	-4	23	-2	-24
C[C@@H]1CN([C@H](C)CO)S(=O)(=O)c2ccc(-c3ccccc3)cc2O[C@@H]1CN(C)C(=O)c1ccccc1F	-18	-3	/	13[16.7 µM]	/	/
O=C(C=Cc1ccccc1Cl)c1ccccc1	-21	5	10	-38	3	-37
COc1c(C=O)c2c(c(OC)c1OC)-c1ccc(OC)c(=O)cc1C(NC(C)=O)CC2 (stereo not drawn)	42	-5	10	-45	1	87*
CCOc1ccc(CNC(=O)CS(=O)(=O)Cc2nc(-c3ccc(OC)cc3)oc2C)cc1	3	4	0	9	48*	24
CCCNC(=O)N1[C@@H]2CN(C(=O)C3CCOCC3)c3ccccc3[C@@H]2[C@@H]1CO	1	/	/	/	-1	-5
COc1ccc(C2=Nc3ccccc3N(C(=O)Cc3cc(OC)cc(OC)c3)C2C(=O)NC(C)(C)C)cc1 (stereo not drawn)	-63	5	/	55*	6	0
C[C@@H]1CN([C@H](C)CO)C(=O)c2cccc(NC(=O)c3nc4ccccc4s3)c2O[C@H]1CN(C)CC1CC1	-2	/	/	-15[16.7 µM]	9	3
O=[N+]([O-])c1ccc(NN=Cc2ccccc2O)nc1	-81	/	-14	-61	2	-20
CO[C@H]1CN(C)C(=O)c2ccc(NC(=O)Nc3cccc(F)c3)cc2OC[C@H](C)N(C)C[C@@H]1C	-8	-13	/	/	-1	-29
O=S(=O)(c1ccccc1F)N1CC[C@@H]2[C@@H](CO)Nc3ccc(C4=CCCCC4)cc3[C@@H]21	-8	5	/	/	-4	83*
O=c1cc(-c2ccco2)oc2c1ccc1ccccc12	/	1	4	-118	/	-1
C[C@H](CO)N1C[C@H](C)[C@H](CN(C)C(=O)c2ccccc2)Oc2ncc(C3=CCCC3)cc2C1=O	-1	/	/	19[16.7 µM]	0	/
C/C=C/c1ccc([C@H]2[C@@H](CNC(=O)C3CC3)N(C(=O)NCCC)[C@H]2CO)cc1	5	0	/	/	1	-1
COc1ccc(-c2nsc3c(N4CCCCC4)ncnc23)cc1	/	-3	-21	-311	/	76*
C[C@H]1CN([C@@H](C)CO)C(=O)Cc2cc(NC(=O)Nc3ccc4c(c3)OCO4)ccc2O[C@H]1CN(C)S(=O)(=O)c1ccccc1	55*	13	/	63*[16.7 µM]	4	/
CC(=O)Nc1ccccc1C(=O)C(=O)Nc1ccc(C)c(F)c1	-111	-1	0	/	0	69*
COc1ccc(NC(=O)Nc2ccc3c(c2)C(=O)N([C@@H](C)CO)C[C@@H](C)[C@H](CN(C)Cc2ccc(Cl)c(Cl)c2)OCCCC[C@H](C)O3)cc1	4	/	/	60*[16.7 µM]	-1	52
C[C@@H]1CCCCO[C@H](CN(C)C(=O)Nc2ccc(C(F)(F)F)cc2)[C@@H](C)CN([C@H](C)CO)C(=O)c2cc(NS(=O)(=O)c3ccc(F)cc3)ccc2O1	-1	-9	/	-38[16.7 µM]	2	-4
C[C@H](CO)N1C[C@H](C)[C@H](CN(C)Cc2ccc3c(c2)OCO3)OCCCC[C@H](C)Oc2ccc(N(C)C)cc2C1=O	-2	/	/	-8[16.7 µM]	8	10
SMILES	EWS-Fli inh	FN deposition inh	Glyco luc inh	HIV Env fusion	MLL AF4-AF9 inh	PAX8 inh HTS
CC(=O)O[C@@H]1[C@H]2[C@@H](C[C@@H](C)[C@@H]3C=CC(=O)[C@@]13C)OC(=O)[C@@H]2C	-6	-1	2	-13	6	-14
O=C(/C=C/c1ccccc1Br)c1ccc2c(c1)OCO2	-51	0	14	-1	4	-75
NC(=S)c1ccc(OCCCc2ccccc2)cc1	-62	-13	-2	70*	1	-224
O=C1NCCc2c1[nH]c1ccc([N+](=O)[O-])cc21	2	8	-8	67*	2	-1
O=C(CCC(=O)N1CCN(S(=O)(=O)c2ccc3ccccc3c2)CC1)Nc1cc(Cl)cc(Cl)c1	14	1	9	85*	-13	48
COc1cc(CN2CCc3ccccc3C2)ccc1O	36	-5	93*	33	-2	41
COc1ccc(Cl)cc1C(=O)Nc1ccc(NC(C)=O)cc1	0	3	3	12	-2	7
CCN(C(=O)CSc1nc2ccc(OC)cc2[nH]1)c1c(N)n(Cc2ccccc2)c(=O)[nH]c1=O	-9	/	0	-52	0	-4
COc1cc(OC)c(NC(=O)c2ccccc2F)cc1Cl	-8	4	1	1	-1	-10
COc1ccc(N(C(=O)c2ccco2)C(C(=O)NC2CCCC2)c2ccncc2)cc1 (stereo not drawn)	2	1	1	-8	-1	0
CCCCC[C@@H](C)N1C[C@H](COCc2ccccc2)Oc2cc(N3CC[C@@H](N(C)C)C3)ccc2S1(=O)=O	42	-2	/	/	5	84*
COC(=O)C1=C(C)NC2=C(C(=O)c3ccccc32)C1c1cccc(OC)c1 (stereo not drawn)	-1	-4	-1	10	2	-2
CCOc1ccccc1N1CCN(C(=O)c2cc3ccccc3cc2OC)CC1	59*	9	?	2	-5	42
Cc1ccc(S(=O)(=O)Nc2ccc3c(c2)CC(=O)N([C@@H](C)CO)C[C@H](C)[C@H](CN(C)Cc2ccc(Cl)c(Cl)c2)O3)cc1	69*	-13	/	-32[16.7 µM]	-2	6
COC(=O)c1ccsc1NC(=O)CCS(=O)(=O)c1ccc(Cl)cc1	-10	1	-9	5	0	83*
